Data reported in ChEMBL document CHEMBL2311502, “Discovery of novel and ligand-efficient inhibitors of Plasmodium falciparum and Plasmodium vivax N-myristoyltransferase” (J Med Chem, 2013).
Activity calls are given as the source filed them. No cut-off for these calls is given here.

Columns and labels:
[1] = molecular target: Glycylpeptide N-tetradecanoyltransferase 1 (Homo sapiens) (UniProt P30419); experiment: Inhibition of human NMT1
Plasmodium falciparum = experiment: Antiplasmodium activity against Chloroquine-sensitive later trophozoite form of Plasmodium falciparum 3D7 assessed as parasite growth inhibition after 48 hrs by FACS flow cytometric analysis; type: functional, organism-based; conditions: 3D7, 48 h
[2] = molecular target: T1, Glycylpeptide N-tetradecanoyltransferase (Plasmodium falciparum (isolate 3D7), UniProt Q8ILW6); experiment: Binding affinity to Plasmodium falciparum NMT using GSNKSKPKDASQRRR-NH2 as substrate after 10 to 20 mins by CPM fluorescence assay
T1 sequence (Q8ILW6 whole entry): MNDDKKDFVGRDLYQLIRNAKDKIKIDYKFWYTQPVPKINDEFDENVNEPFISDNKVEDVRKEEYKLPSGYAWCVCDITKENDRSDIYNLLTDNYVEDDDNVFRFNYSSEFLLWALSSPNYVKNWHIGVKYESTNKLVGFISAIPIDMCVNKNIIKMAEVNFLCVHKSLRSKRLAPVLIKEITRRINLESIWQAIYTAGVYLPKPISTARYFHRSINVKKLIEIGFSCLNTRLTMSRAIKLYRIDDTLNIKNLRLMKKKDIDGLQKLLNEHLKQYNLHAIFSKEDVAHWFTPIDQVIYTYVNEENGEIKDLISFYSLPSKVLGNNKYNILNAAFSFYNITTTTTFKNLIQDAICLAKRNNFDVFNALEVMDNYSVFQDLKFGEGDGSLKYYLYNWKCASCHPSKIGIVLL
Summary of the method: (§1)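 Ki derived from enzyme IC50 by the Cheng–Prusoff equation, which corrects for the differing Michaelis constants of each NMT. Each IC50 is the mean of two or more determinations.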

[3] = molecular target: T2, Glycylpeptide N-tetradecanoyltransferase 1 (Homo sapiens, UniProt P30419); experiment: Binding affinity to human NMT1 after 10 to 20 mins by CPM fluorescence assay
T2 sequence (P30419 whole entry): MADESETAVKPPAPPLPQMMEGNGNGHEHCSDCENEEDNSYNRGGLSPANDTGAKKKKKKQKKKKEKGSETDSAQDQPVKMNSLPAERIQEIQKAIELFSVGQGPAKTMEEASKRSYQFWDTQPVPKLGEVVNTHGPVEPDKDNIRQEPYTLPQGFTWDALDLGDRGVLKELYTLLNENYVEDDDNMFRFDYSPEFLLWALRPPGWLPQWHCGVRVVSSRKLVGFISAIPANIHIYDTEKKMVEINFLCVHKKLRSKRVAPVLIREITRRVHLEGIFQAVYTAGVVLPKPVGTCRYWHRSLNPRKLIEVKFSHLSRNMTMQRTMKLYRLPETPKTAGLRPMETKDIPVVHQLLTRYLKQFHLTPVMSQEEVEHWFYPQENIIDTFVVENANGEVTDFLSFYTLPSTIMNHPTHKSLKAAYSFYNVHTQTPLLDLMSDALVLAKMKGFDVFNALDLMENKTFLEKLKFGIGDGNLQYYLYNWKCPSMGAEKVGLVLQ
Summary of the method: as §1

[4] = Binding affinity to recombinant Plasmodium vivax NMT using GSNKSKPKDASQRRR-NH2 as substrate after 10 to 20 mins by CPM fluorescence assay
Summary of the method: as §1

SMILES	inhibition activity call (active/not active) [1]	EC50 (Plasmodium falciparum)	Ki [2]	Ki [3]	Ki [4]
COc1cccc(COC(=O)c2sc3ccccc3c2OC2CCNCC2)c1	Active	2 µM	0.83 µM		
O=C(NCc1ccccc1)c1sc2ccccc2c1OC1CCNCC1	Active	8.1 µM	10.7 µM	4.76 µM	1.32 µM
COc1cccc(CNC(=O)c2sc3ccccc3c2OC2CCNCC2)c1	inactive		> 100 µM	> 100 µM	2.7 µM
O=C(OCc1ccccc1)c1sc2ccccc2c1OC1CCNCC1	Active	4.2 µM	3.37 µM	4.41 µM	2.16 µM
CCOC(=O)c1oc2cccc(OC3CCNCC3)c2c1C	inactive		13.6 µM	> 100 µM	14.9 µM
CCOC(=O)c1oc2ccccc2c1OC1CCNCC1	inactive	61.4 µM	4.47 µM	> 100 µM	1.74 µM
CCOC(=O)c1sc2ccccc2c1OC1CCNCC1	inactive	14.6 µM	1.3 µM	> 100 µM	1.32 µM
